{"source": "ChEMBL document CHEMBL1157065", "about": "“Synthesis and evaluation of some new substituted benzothiazepine and benzoxazepine derivatives as anticonvulsant agents” (Eur J Med Chem, 2010)", "key": {"Rattus norvegicus": {"test_system": "Rattus norvegicus", "test": "Anticonvulsant activity in Charles foster rat assessed as protection against maximal electroshock-induced seizures at 30 mg/kg, ip administered 1 hr before electroshock challenge", "format": "functional", "settings": "route intraperitoneal", "how_it_was_run": "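Charles Foster rats of either sex, 90–150 g, in groups of ten, dosed i.p. with test drug or phenytoin sodium 30 mg/kg. 1 h after dosing, shock of 150 mA delivered by convulsiometer through ear electrodes for 2 s. Presence or absence of extensor response recorded.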"}, "[1]": {"test": "Acute toxicity in ip dosed mouse", "format": "organism-based", "settings": "in vivo, read-out: ALD50"}}, "data": [{"smiles": "CC(O)CO", "note": "(configuration not stated) [PROPYLENE GLYCOL]", "values": [{"measurement": "Activity", "setting": "Rattus norvegicus", "result": 0, "unit": "%"}]}, {"smiles": "Oc1ccc(C2=Nc3ccccc3SC(c3ccccc3Cl)C2)cc1", "note": "(configuration not stated)", "values": [{"measurement": "LD50", "setting": "[1]", "result": "> 1000", "unit": "mg/kg"}, {"measurement": "Activity", "setting": "Rattus norvegicus", "result": 80, "unit": "%"}]}, {"smiles": "Oc1ccc(C2=Nc3ccccc3OC(c3ccccc3O)/C2=C/Nc2ccc(Cl)cc2)cc1", "note": "(configuration not stated)", "values": [{"measurement": "LD50", "setting": "[1]", "result": "> 1000", "unit": "mg/kg"}, {"measurement": "Activity", "setting": "Rattus norvegicus", "result": 60, "unit": "%"}]}, {"smiles": "COc1ccc(N/C=C2\\C(c3ccc(O)cc3)=Nc3ccccc3OC2c2ccc(O)cc2)cc1", "note": "(configuration not stated)", "values": [{"measurement": "LD50", "setting": "[1]", "result": "> 1000", "unit": "mg/kg"}, {"measurement": "Activity", "setting": "Rattus norvegicus", "result": 50, "unit": "%"}]}, {"smiles": "COc1ccc(N/C=C2\\C(c3ccc(O)cc3)=Nc3ccccc3OC2c2ccccc2O)cc1", "note": "(configuration not stated)", "values": [{"measurement": "LD50", "setting": "[1]", "result": "> 1000", "unit": "mg/kg"}, {"measurement": "Activity", "setting": "Rattus norvegicus", "result": 60, "unit": "%"}]}, {"smiles": "COc1cccc(C2Oc3ccccc3N=C(c3ccc(O)cc3)/C2=C\\Nc2ccc(Cl)cc2)c1", "note": "(configuration not stated)", "values": [{"measurement": "LD50", "setting": "[1]", "result": "> 1000", "unit": "mg/kg"}, {"measurement": "Activity", "setting": "Rattus norvegicus", "result": 30, "unit": "%"}]}, {"smiles": "Oc1ccc(C2=Nc3ccccc3OC(c3ccc(O)cc3)C2)cc1", "note": "(configuration not stated)", "values": [{"measurement": "LD50", "setting": "[1]", "result": "> 1000", "unit": "mg/kg"}, {"measurement": "Activity", "setting": "Rattus norvegicus", "result": 70, "unit": "%"}]}, {"smiles": "Oc1ccc(C2=Nc3ccccc3SC(c3ccc(Cl)cc3)/C2=C/Nc2ccc(Cl)cc2)cc1", "note": "(configuration not stated)", "values": [{"measurement": "LD50", "setting": "[1]", "result": "> 1000", "unit": "mg/kg"}, {"measurement": "Activity", "setting": "Rattus norvegicus", "result": 70, "unit": "%"}]}, {"smiles": "Oc1ccc(C2=Nc3ccccc3SC(c3ccc(Cl)cc3)C2)cc1", "note": "(configuration not stated)", "values": [{"measurement": "LD50", "setting": "[1]", "result": "> 1000", "unit": "mg/kg"}, {"measurement": "Activity", "setting": "Rattus norvegicus", "result": 70, "unit": "%"}]}, {"smiles": "COc1ccc(N/C=C2\\C(c3ccc(O)cc3)=Nc3ccccc3SC2c2cccc(OC)c2)cc1", "note": "(configuration not stated)", "values": [{"measurement": "LD50", "setting": "[1]", "result": "> 1000", "unit": "mg/kg"}, {"measurement": "Activity", "setting": "Rattus norvegicus", "result": 50, "unit": "%"}]}, {"smiles": "COc1ccc(N/C=C2\\C(c3ccc(O)cc3)=Nc3ccccc3OC2c2ccc(Cl)cc2)cc1", "note": "(configuration not stated)", "values": [{"measurement": "LD50", "setting": "[1]", "result": "> 1000", "unit": "mg/kg"}, {"measurement": "Activity", "setting": "Rattus norvegicus", "result": 50, "unit": "%"}]}, {"smiles": "COc1cccc(C2CC(c3ccc(O)cc3)=Nc3ccccc3S2)c1", "note": "(configuration not stated)", "values": [{"measurement": "LD50", "setting": "[1]", "result": "> 1000", "unit": "mg/kg"}, {"measurement": "Activity", "setting": "Rattus norvegicus", "result": 30, "unit": "%"}]}, {"smiles": "Oc1ccc(C2=Nc3ccccc3SC(c3ccccc3Cl)/C2=C/Nc2ccc(Cl)cc2)cc1", "note": "(configuration not stated)", "values": [{"measurement": "LD50", "setting": "[1]", "result": "> 1000", "unit": "mg/kg"}, {"measurement": "Activity", "setting": "Rattus norvegicus", "result": 70, "unit": "%"}]}, {"smiles": "Oc1ccc(C2=Nc3ccccc3SC(c3ccccc3O)C2)cc1", "note": "(configuration not stated)", "values": [{"measurement": "LD50", "setting": "[1]", "result": "> 1000", "unit": "mg/kg"}, {"measurement": "Activity", "setting": "Rattus norvegicus", "result": 70, "unit": "%"}]}, {"smiles": "Oc1ccc(C2=Nc3ccccc3SC(c3ccc(O)cc3)/C2=C/Nc2ccc(Cl)cc2)cc1", "note": "(configuration not stated)", "values": [{"measurement": "LD50", "setting": "[1]", "result": "> 1000", "unit": "mg/kg"}, {"measurement": "Activity", "setting": "Rattus norvegicus", "result": 60, "unit": "%"}]}, {"smiles": "COc1ccc(N/C=C2\\C(c3ccc(O)cc3)=Nc3ccccc3OC2c2ccccc2Cl)cc1", "note": "(configuration not stated)", "values": [{"measurement": "LD50", "setting": "[1]", "result": "> 1000", "unit": "mg/kg"}, {"measurement": "Activity", "setting": "Rattus norvegicus", "result": 60, "unit": "%"}]}, {"smiles": "COc1ccc(N/C=C2\\C(c3ccc(O)cc3)=Nc3ccccc3SC2c2ccc(O)cc2)cc1", "note": "(configuration not stated)", "values": [{"measurement": "LD50", "setting": "[1]", "result": "> 1000", "unit": "mg/kg"}, {"measurement": "Activity", "setting": "Rattus norvegicus", "result": 60, "unit": "%"}]}, {"smiles": "COc1ccc(N/C=C2\\C(c3ccc(O)cc3)=Nc3ccccc3SC2c2ccccc2O)cc1", "note": "(configuration not stated)", "values": [{"measurement": "LD50", "setting": "[1]", "result": "> 1000", "unit": "mg/kg"}, {"measurement": "Activity", "setting": "Rattus norvegicus", "result": 70, "unit": "%"}]}, {"smiles": "COc1ccc(N/C=C2\\C(c3ccc(O)cc3)=Nc3ccccc3OC2c2cccc(OC)c2)cc1", "note": "(configuration not stated)", "values": [{"measurement": "LD50", "setting": "[1]", "result": "> 1000", "unit": "mg/kg"}, {"measurement": "Activity", "setting": "Rattus norvegicus", "result": 70, "unit": "%"}]}, {"smiles": "COc1cccc(C2Sc3ccccc3N=C(c3ccc(O)cc3)/C2=C\\Nc2ccc(Cl)cc2)c1", "note": "(configuration not stated)", "values": [{"measurement": "LD50", "setting": "[1]", "result": "> 1000", "unit": "mg/kg"}, {"measurement": "Activity", "setting": "Rattus norvegicus", "result": 40, "unit": "%"}]}, {"smiles": "Oc1ccc(C2=Nc3ccccc3SC(c3ccc(O)cc3)C2)cc1", "note": "(configuration not stated)", "values": [{"measurement": "LD50", "setting": "[1]", "result": "> 1000", "unit": "mg/kg"}, {"measurement": "Activity", "setting": "Rattus norvegicus", "result": 60, "unit": "%"}]}, {"smiles": "Oc1ccc(C2=Nc3ccccc3SC(c3ccccc3O)/C2=C/Nc2ccc(Cl)cc2)cc1", "note": "(configuration not stated)", "values": [{"measurement": "LD50", "setting": "[1]", "result": "> 1000", "unit": "mg/kg"}, {"measurement": "Activity", "setting": "Rattus norvegicus", "result": 60, "unit": "%"}]}, {"smiles": "Oc1ccc(C2=Nc3ccccc3OC(c3ccccc3O)C2)cc1", "note": "(configuration not stated)", "values": [{"measurement": "LD50", "setting": "[1]", "result": "> 1000", "unit": "mg/kg"}, {"measurement": "Activity", "setting": "Rattus norvegicus", "result": 60, "unit": "%"}]}, {"smiles": "COc1cccc(C2CC(c3ccc(O)cc3)=Nc3ccccc3O2)c1", "note": "(configuration not stated)", "values": [{"measurement": "LD50", "setting": "[1]", "result": "> 1000", "unit": "mg/kg"}, {"measurement": "Activity", "setting": "Rattus norvegicus", "result": 20, "unit": "%"}]}, {"smiles": "Oc1ccc(C2=Nc3ccccc3OC(c3ccc(O)cc3)/C2=C/Nc2ccc(Cl)cc2)cc1", "note": "(configuration not stated)", "values": [{"measurement": "LD50", "setting": "[1]", "result": "> 1000", "unit": "mg/kg"}, {"measurement": "Activity", "setting": "Rattus norvegicus", "result": 70, "unit": "%"}]}, {"smiles": "COc1ccc(N/C=C2\\C(c3ccc(O)cc3)=Nc3ccccc3SC2c2ccccc2Cl)cc1", "note": "(configuration not stated)", "values": [{"measurement": "LD50", "setting": "[1]", "result": "> 1000", "unit": "mg/kg"}, {"measurement": "Activity", "setting": "Rattus norvegicus", "result": 90, "unit": "%"}]}, {"smiles": "Oc1ccc(C2=Nc3ccccc3OC(c3ccccc3Cl)C2)cc1", "note": "(configuration not stated)", "values": [{"measurement": "LD50", "setting": "[1]", "result": "> 1000", "unit": "mg/kg"}, {"measurement": "Activity", "setting": "Rattus norvegicus", "result": 70, "unit": "%"}]}, {"smiles": "Oc1ccc(C2=Nc3ccccc3OC(c3ccccc3Cl)/C2=C/Nc2ccc(Cl)cc2)cc1", "note": "(configuration not stated)", "values": [{"measurement": "LD50", "setting": "[1]", "result": "> 1000", "unit": "mg/kg"}, {"measurement": "Activity", "setting": "Rattus norvegicus", "result": 50, "unit": "%"}]}, {"smiles": "Oc1ccc(C2=Nc3ccccc3OC(c3ccc(Cl)cc3)/C2=C/Nc2ccc(Cl)cc2)cc1", "note": "(configuration not stated)", "values": [{"measurement": "LD50", "setting": "[1]", "result": "> 1000", "unit": "mg/kg"}, {"measurement": "Activity", "setting": "Rattus norvegicus", "result": 60, "unit": "%"}]}, {"smiles": "Oc1ccc(C2=Nc3ccccc3OC(c3ccc(Cl)cc3)C2)cc1", "note": "(configuration not stated)", "values": [{"measurement": "LD50", "setting": "[1]", "result": "> 1000", "unit": "mg/kg"}, {"measurement": "Activity", "setting": "Rattus norvegicus", "result": 60, "unit": "%"}]}, {"smiles": "COc1ccc(N/C=C2\\C(c3ccc(O)cc3)=Nc3ccccc3SC2c2ccc(Cl)cc2)cc1", "note": "(configuration not stated)", "values": [{"measurement": "LD50", "setting": "[1]", "result": "> 2000", "unit": "mg/kg"}, {"measurement": "Activity", "setting": "Rattus norvegicus", "result": 70, "unit": "%"}]}, {"smiles": "O=C1N=C([O-])NC1(c1ccccc1)c1ccccc1.[Na+]", "note": "[PHENYTOIN SODIUM]", "values": [{"measurement": "Activity", "setting": "Rattus norvegicus", "result": 80, "unit": "%"}]}]}
